The species entered for data set [1] is Mus musculus. Nature of the data set: Analgesic potency was determined by the Eddy hotplate method on mice expressed as effective dose. The data set is classed as functional. In short, it runs like this:
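Mouse Eddy hot-plate test. Compounds were given as aqueous solutions of the hydrochloride, hydrobromide or oxalate salt. ED50 is reported in mg/kg and μmol/kg, with a range in parentheses for some entries.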

Data set [2] in a line: Analgesic potency was determined by the Eddy hotplate method on mice expressed as lethal dose. The note with it: mouse, in vivo. It counts as ADME, organism-based. Put shortly:
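Toxicity was tested in mice in the same series, using aqueous solutions of the hydrochloride, hydrobromide or oxalate salt, and LD50 is reported in mg/kg. When material was scarce, deaths out of ten mice given a single 50 mg/kg dose were recorded instead.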

Data set [3] is filed under the species Mus musculus. Nature of the data set: Analgesic potency was determined by the Eddy hotplate method on mice expressed as effective dose; IA=Inactive. It counts as functional, organism-based. In short, it runs like this: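 Mice, Eddy hot-plate analgesia. Test compounds given as aqueous solutions of their hydrochloride, hydrobromide or oxalate salts. ED50 reported in mg/kg and μmol/kg, some with a range in parentheses. Where full activity could not be reached without toxicity, an approximate value is cited. Lethality was scored as LD50 in mg/kg or as deaths per ten mice at 50 mg/kg.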

For data set [4], the species on record is Mus musculus. In words: Analgesic potency was determined by the Eddy hotplate method on mice. It counts as functional.

From ChEMBL document CHEMBL1121817, “Synthesis and pharmacological properties of 1,2,3,4,5,6-hexahydro-1,6-methano-2-benzazocines” (J Med Chem, 1981) come the findings set out here.

Where “and” joins values, the source holds several entries; their conditions need not be identical. Identical values can stand only once. Calls of active or inactive are those of the source. The rule behind the calls is not given here.

On to `COc1ccc2c(c1)C1CCCN(C)C2C1.O=C(O)C(=O)O` (stereo unspecified), for which, in the data set listed under Mus musculus [1], the ED50 (as a rule, the midpoint of the dose-response relation) is 16 mg/kg and 52 µmol/kg. Further, the LD50 (commonly the dose expected to kill half of the subjects tested) in data set [2] turned out to be 157 mg/kg.
In data set [2], `O=C(O)C(=O)O.c1ccc2c(c1)C1CCCNC2C1` (stereo unspecified) displayed an LD50 of 225 mg/kg.
On to `COc1ccc2c(c1)C1CCCN(CCc3ccccc3)C2C1` (stereo unspecified), for which the ED50 entry in the data set filed under Mus musculus [3] is “inactive”.
Turning to `CC(C)=CCN1CCCC2CC1c1ccccc12.Cl` (stereo unspecified), the ED50 in the data set listed under Mus musculus [4] was 48 mg/kg and 173 µmol/kg. The LD50 in data set [2] came out at 65 mg/kg.
For the compound `Br.CCCN1CCCC2CC1c1ccc(O)cc12` (stereo unspecified), in the data set listed under Mus musculus [1], the ED50 was 32 mg/kg and 103 µmol/kg.
`CN1CCCC2CC1c1ccc(O)cc12` (stereo unspecified): the ED50 result in the data set filed under Mus musculus [3] is “inactive”.
In data set [2], `O=C(O)C(=O)O.c1ccc(CCN2CCCC3CC2c2ccccc23)cc1` (stereo unspecified) came in with an LD50 of 225 mg/kg.
For the compound `Br.CN1CCCC2CC1c1ccccc12` (stereo unspecified), the ED50 in the data set filed under Mus musculus [4] is 45 mg/kg and 168 µmol/kg.
Compound `C=CCN1CCCC2CC1c1ccccc12.O=C(O)C(=O)O` (stereo unspecified) yielded an LD50 in data set [2] of 150 mg/kg.
Take `Cl.c1ccc(CCN2CCCC3CC2c2ccccc23)cc1` (stereo unspecified): the ED50 in the data set filed under Mus musculus [4] is 86 mg/kg and 246 µmol/kg. Further, the LD50 in data set [2] came out at 225 mg/kg.
As to `CCCN1CCCC2CC1c1ccccc12.Cl` (stereo unspecified), the ED50 in the data set filed under Mus musculus [4] is 28 mg/kg and 112 µmol/kg. The LD50 in data set [2] came to 75 mg/kg.
For the compound `Br.Oc1ccc2c(c1)C1CCCN(CCc3ccccc3)C2C1` (stereo unspecified), the ED50 in the data set listed under Mus musculus [1] is 14 mg/kg and 37 µmol/kg.
In data set [2], `CC(C)=CCN1CCCC2CC1c1ccccc12.O=C(O)C(=O)O` (stereo unspecified) showed an LD50 of 130 mg/kg.
For the compound `Cl.c1ccc2c(c1)C1CCCNC2C1` (stereo unspecified), the ED50 in the data set listed under Mus musculus [4] was 12 mg/kg and 57 µmol/kg. Also, the LD50 in data set [2] stood at 225 mg/kg.
Regarding `COc1ccc2c(c1)C1CCCN(CC=C(C)C)C2C1.O=C(O)C(=O)O` (stereo unspecified), the LD50 in data set [2] is 300 mg/kg. Besides, the ED50 entry in the data set listed under Mus musculus [3] is “inactive”.
Turning to `COc1ccc2c(c1)C1CCCNC2C1.O=C(O)C(=O)O` (stereo unspecified), the ED50 in the data set listed under Mus musculus [1] was 64 mg/kg and 218 µmol/kg.
With `COc1ccc2c3c1O[C@H]1[C@@H](O)C=C[C@H]4[C@@H](C2)N(C)CC[C@@]341.COc1ccc2c3c1O[C@H]1[C@@H](O)C=C[C@H]4[C@@H](C2)N(C)CC[C@@]341.O.O=P(O)(O)O.O=P(O)(O)O` [CODEINE PHOSPHATE], the ED50 in the data set listed under Mus musculus [4] was 6.8 mg/kg and 17 µmol/kg.
Consider `CCCN1CCCC2CC1c1ccccc12.O=C(O)C(=O)O` (stereo unspecified), for which the LD50 in data set [2] came to 110 mg/kg.
For `C=CCN1CCCC2CC1c1ccccc12.Cl` (stereo unspecified), in the data set listed under Mus musculus [4], the ED50 is 28 mg/kg and 112 µmol/kg. In addition, the median lethal dose (LD50) in data set [2] was determined as 110 mg/kg.
